Source: PMC7315603 (ACS Omega, 2020)
pIC50: −log10 of the molar value. ≈ marks a conversion by molar mass, not a printed value. Where “and” joins values, the source holds several entries; their conditions need not be identical. Identical values can stand only once. Like-named read-outs stand apart in the source and are kept apart here. Where a SMILES comes first, the peptide text is derived from it. [ ]: non-standard residue; d: D form. dPhe(4-Cl) = N[C@H](Cc1ccc(Cl)cc1)C(=O)O; aIle = CC[C@@H](C)[C@H](N)C(=O)O; dPhLac = O=C(O)[C@H](O)Cc1ccccc1; Sar = CNCC(=O)O

Columns and labels:
[1] = test system: Plasmodium falciparum; settings: natural product; cited from earlier work
[2] = test system: M. tuberculosis H37Ra; settings: natural product; cited from earlier work
[3] = target: human serum albumin (Homo sapiens, UniProt P02768); assay: Human serum albumin binding; format: in vitro ADME
Sequence of human serum albumin (P02768 25-609): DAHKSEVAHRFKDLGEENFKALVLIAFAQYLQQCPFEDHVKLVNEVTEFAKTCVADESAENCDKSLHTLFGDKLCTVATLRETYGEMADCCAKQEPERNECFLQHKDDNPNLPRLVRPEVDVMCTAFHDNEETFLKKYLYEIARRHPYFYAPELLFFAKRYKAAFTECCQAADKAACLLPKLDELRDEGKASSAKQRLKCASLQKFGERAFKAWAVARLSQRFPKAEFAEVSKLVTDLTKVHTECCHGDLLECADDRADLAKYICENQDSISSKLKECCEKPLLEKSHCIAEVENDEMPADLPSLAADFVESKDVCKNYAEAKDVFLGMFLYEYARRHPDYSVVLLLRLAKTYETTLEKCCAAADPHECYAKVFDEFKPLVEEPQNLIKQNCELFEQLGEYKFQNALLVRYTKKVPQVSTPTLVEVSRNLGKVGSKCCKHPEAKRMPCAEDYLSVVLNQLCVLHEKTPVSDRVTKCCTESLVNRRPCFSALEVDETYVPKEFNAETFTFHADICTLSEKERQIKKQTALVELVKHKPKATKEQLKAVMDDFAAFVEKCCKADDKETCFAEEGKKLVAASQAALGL

[4] = test system: P. falciparum strain 3D7; settings: strain 3D7, 3 h
[5] = Intrinsic microsomal clearance, mouse liver microsomes; format: in vitro ADME; settings: for intrinsic microsomal clearance (Clint), mouse: mouse liver microsomes
[6] = Plasma stability, mouse plasma; format: in vitro ADME
Summary of the method: (§1)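 Test compound incubated in human or mouse plasma for 2 h at 37 °C. The amount of compound remaining afterward was quantified and reported as percent remaining.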

[7] = Kinetic aqueous solubility; format: physicochemical
[8] = Intrinsic microsomal clearance, human liver microsomes; format: in vitro ADME; settings: for intrinsic microsomal clearance (Clint), human: human liver microsomes
[9] = Plasma stability, human plasma; format: in vitro ADME; settings: 2 h incubation at 37 °C
Summary of the method: as §1

[10] = test system: Mycobacterium vaccae; assay: MIC against Mycobacterium vaccae, microplate alamar blue broth dilution assay; format: cell-based
[11] = test system: M. tuberculosis H37Rv; settings: drug-susceptible Mtb H37Rv; 6 days + 48 h resazurin
[12] = test system: P. falciparum strain 3D7; assay: microbe, parasite or virus in culture; settings: Plasmodium falciparum, 3D7, read-out: IC50 (P. falciparum 3D7)

| Molecule | % human serum albumin binding (%HSA) [3] | pIC50 [4] | intrinsic microsomal clearance (Clint), mouse [5] | remaining at 2 h [6] [%] | solubility kinetic [7] [mg/mL] | intrinsic microsomal clearance (Clint), human [8] | pIC50 | other results |
| --- | --- | --- | --- | --- | --- | --- | --- | --- |
| hirsutellide A |  |  |  |  |  |  |  | IC50 (Plasmodium falciparum) [1]: 2.8 mg/L; MIC (M. tuberculosis H37Ra) [2]: 6 to 12 mg/L |
| CN1CC(=O)O[C@H](Cc2ccccc2)C(=O)NCC(=O)N(C)CC(=O)O[C@H](Cc2ccccc2)C(=O)NCC1=O [Compound 12] (cyclo(G[Sar][dPhLac]G[Sar][dPhLac])) | 54.7% | 4.70 | 52.00 mL/(min g) tissue | 0 | 0.081 (≈ 147 µM) | 34.00 mL/(min g) tissue | < 4.00 |  |
| CC(C)[C@@H]1NC(=O)[C@@H](Cc2ccccc2)OC(=O)CN(C)C(=O)[C@H](C(C)C)NC(=O)[C@@H](Cc2ccccc2)OC(=O)CN(C)C1=O [Compound 11] (cyclo([Sar][dPhLac]V[Sar][dPhLac]V)) |  | 5.12 |  |  | 0.08 (≈ 126 µM) |  | < 4.00 |  |
| CC[C@@H](C)[C@@H]1NC(=O)[C@@H](CC(C)C)NC(=O)CN(C)C(=O)[C@H]([C@H](C)CC)NC(=O)[C@@H](CC(C)C)NC(=O)CN(C)C1=O [Compound 19] (cyclo([dL][aIle][Sar][dL][aIle][Sar])) | 37% and 37.15% |  | 5.79 mL/(min g) tissue | 88 | ≥ 0.184 | 6.07 mL/(min g) tissue |  |  |
| CC(C)C[C@@H]1NC(=O)[C@@H](Cc2ccccc2)OC(=O)CN(C)C(=O)[C@H](CC(C)C)NC(=O)[C@@H](Cc2ccccc2)OC(=O)CN(C)C1=O [Compound 10] (cyclo(L[Sar][dPhLac]L[Sar][dPhLac])) |  |  |  |  | > 0.18 |  |  |  |
| CC(C)[C@@H]1NC(=O)[C@@H](Cc2ccccc2)NC(=O)CN(C)C(=O)[C@H](C(C)C)NC(=O)[C@@H](Cc2ccccc2)NC(=O)CN(C)C1=O [Compound 15] (cyclo([Sar][dF]V[Sar][dF]V)) |  | 5.11 | 7.52 mL/(min g) tissue |  |  | 3.60 mL/(min g) tissue | < 4.00 |  |
| CC[C@@H](C)[C@@H]1NC(=O)[C@@H](Cc2ccc(OC)cc2)NC(=O)CN(C)C(=O)[C@H]([C@H](C)CC)NC(=O)[C@@H](Cc2ccc(OC)cc2)NC(=O)CN(C)C1=O [Compound 18] (cyclo([Sar][dY](Me)[aIle][Sar][dY](Me)[aIle])) | 77.2% | 5.39 | 13.25 mL/(min g) tissue |  | 0.124 (≈ 172 µM) | 8.18 mL/(min g) tissue | < 4.00 |  |
| CC[C@@H](C)[C@@H]1NC(=O)[C@@H](Cc2ccc(Cl)cc2)NC(=O)CN(C)C(=O)[C@H]([C@H](C)CC)NC(=O)[C@@H](Cc2ccc(Cl)cc2)NC(=O)CN(C)C1=O [Compound 17] (cyclo([Sar][dPhe(4-Cl)][aIle][Sar][dPhe(4-Cl)][aIle])) | 95% and 95.24% | 5.74 |  |  | 0.034 (≈ 46.5 µM) |  | 4.59 |  |
| CC[C@H](C)[C@@H]1NC(=O)[C@@H](Cc2ccccc2)OC(=O)CNC(=O)[C@H]([C@@H](C)CC)NC(=O)[C@@H](Cc2ccccc2)OC(=O)CNC1=O [Compound 13] (cyclo(G[dPhLac]IG[dPhLac]I)) | 91.02% | 4.86 | 65.90 mL/(min g) tissue | 0 | 0.006 (≈ 9.42 µM) | 32.80 mL/(min g) tissue | < 4.00 |  |
| CC[C@@H](C)[C@@H]1NC(=O)[C@@H](Cc2ccccc2)NC(=O)CN(C)C(=O)[C@H]([C@H](C)CC)NC(=O)[C@@H](Cc2ccccc2)NC(=O)CN(C)C1=O [Compound 16] (cyclo([Sar][dF][aIle][Sar][dF][aIle])) |  | 5.66 | 47.71 mL/(min g) tissue |  |  | 18.90 mL/(min g) tissue | < 4.00 |  |
| CC[C@@H](C)[C@@H]1NC(=O)[C@@H](Cc2ccccc2)OC(=O)CN(C)C(=O)[C@H]([C@H](C)CC)NC(=O)[C@@H](Cc2ccccc2)OC(=O)CN(C)C1=O [Compound 9] (cyclo([Sar][dPhLac][aIle][Sar][dPhLac][aIle])) | 88% | 5.64 | 38.3 mL/(min g) tissue | 18 | > 0.18 | 46.53 mL/(min g) tissue | < 4.00 | plasma stability (% remaining), human plasma [9]: 103%; stability in mouse microsomes (in words) [5]: low stability; MIC (M. vaccae) [10]: 18.8 µM (≈ 12.5 µg/mL); MIC (Mtb H37Rv) [11]: > 80 µM; stability in human microsomes (in words) [8]: moderate stability |
| CCN(CC)CCCC(C)Nc1ccnc2cc(Cl)ccc12 (centres unmarked) [CQ, chloroquine] |  |  |  |  |  |  |  | pIC50 [12]: 8.30 |
